Experimental findings from ChEMBL document CHEMBL4513216, “Probing the Open Global Health Chemical Diversity Library for Multistage-Active Starting Points for Next-Generation Antimalarials” (ACS Infect Dis, 2020) are described below.

A short description of this series: Toxicity liver stage against HepG2, at 10uM. Further details: test concentration 10 uM, cell line HepG2-A16-CD81EGFP. The format is cell-based. The following applies: human, HepG2-A16-CD81EGFP cells; read-out: INHIBITION
Summed up:
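Uninfected HepG2-A16-CD81EGFP cells, 3 × 10^3 per well, 1536-well, plated on prespotted compound at 10 μM final, parasite-free screening media added to match infected plates; puromycin 10 μM positive, DMSO 0.5% negative; run in parallel with 48 h PbLuc assay at 37 °C, 5% CO2; viability by CellTiter-Glo luminescence, normalized to controls.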
`CCOc1no[n+]([O-])c1-c1ccccc1`: the cytotoxicity at 10 µM was -6.59%.

As for `O=C(C1CC1)N1CC[C@H](c2nc3ccccc3o2)C1`, the cytotoxicity at 10 µM was -4.07%.

`COc1ccc2c(c1)OC1(CCN(Cc3cccc(C)c3)CC1)CC2=O`: the cytotoxicity at 10 µM is 5.5%.

As to `O=C(CCc1nnc2ccccn2c1=O)NCc1cccnc1`, the cytotoxicity at 10 µM is -1.74%.

Consider `O=S(=O)(Nc1cnc(N2CCCC2)nc1)c1ccc(C(F)(F)F)cc1`, for which the cytotoxicity at 10 µM worked out at 3.15%.

In the case of `O=C(Cc1ccco1)N1CCC2(CCOCC2COCC2CC2)CC1` (stereo unspecified), the cytotoxicity at 10 µM was 4.65%.

Regarding `CCN1CCc2cc(C(=O)N(C)C)c(NCC3CC3)nc2CC1`, the cytotoxicity at 10 µM is 4.65%.

As to `Cc1nc(CN2C(=O)CCC23CCN(c2ncccc2C)CC3)cs1`, the cytotoxicity at 10 µM was -2.07%.

As to `CN(C)CCOCC1CN(C(=O)c2ccccn2)Cc2ccnn2C1` (stereo unspecified), the cytotoxicity at 10 µM is -3.55%.

For `CS(=O)(=O)N[C@@H]1CN(Cc2ccoc2)C[C@@H]2CCCO[C@@H]21`, the cytotoxicity at 10 µM was determined as 13.2%.

With `COCC(=O)NCc1cc(=O)n2c(n1)CN(Cc1ccoc1)CCC2`, the cytotoxicity at 10 µM was -124%.

Regarding `CC(C)CCN1C[C@H]2CCN(C(=O)NC3CCCC3)CC[C@H]2S1(=O)=O`, the cytotoxicity at 10 µM worked out at 4.87%.

`Cc1ncsc1CN1CC[C@H]2OCC[C@@]2(C(=O)N2CCCC2)C1`: the cytotoxicity at 10 µM was found to be 7.63%.

For `Cn1c(=O)n(C)c2nc(Br)c(CC(=O)c3ccccc3)n2c1=O`, the cytotoxicity at 10 µM was 0.9%.

As for `Cc1ccnc(NC(=O)c2cnc(C3CCCNC3)cn2)c1` (stereo unspecified), the cytotoxicity at 10 µM stood at 3.33%.

Take `Cc1cc(N2CCOC(c3ccc(C(N)=O)cn3)C2)ncn1` (stereo unspecified): the cytotoxicity at 10 µM stood at 5.45%.

On to `CNc1ccc(CC2CCCN(Cc3c[nH]cn3)C2)nn1` (stereo unspecified), for which the cytotoxicity at 10 µM is -1.71%.

With `Cc1cnc(-c2nc(O)c3c(n2)CN(C(=O)C2CCCC2)CC3)cn1`, the cytotoxicity at 10 µM was -1.39%.

As to `CN1CCN(C(=O)c2cncc(CC3CCCN(C)C3)c2)CC1` (stereo unspecified), the cytotoxicity at 10 µM worked out at 7.87%.

`CN(C)C(=O)C1CN(Cc2cscn2)CCN(S(C)(=O)=O)C1` (stereo unspecified): the cytotoxicity at 10 µM is -6.46%.

As to `CNC(=O)CN1CCC(CN(C)Cc2ccccc2N(C)C)CC1`, the cytotoxicity at 10 µM is -6.23%.

Take `CCN(CC)S(=O)(=O)NCC1COc2ccccc2O1` (stereo unspecified): the cytotoxicity at 10 µM was 0.347%.

Consider `Cc1cc(NC(=O)NCc2nccn2C)ccc1OC(C)C`, for which the cytotoxicity at 10 µM was -2.74%.

Regarding `CC(=O)c1cccc(OCCCC(=O)NC(C#N)CC(C)C)c1` (stereo unspecified), the cytotoxicity at 10 µM was -41.3%.

As to `CC(C)C(C)NC(=O)CNc1cc2c(cc1Cl)NC(=O)CO2` (stereo unspecified), the cytotoxicity at 10 µM worked out at 0.529%.

With `CCn1cnnc1CNC(=O)NCC(C(C)C)N1CCC(C)CC1` (stereo unspecified), the cytotoxicity at 10 µM was -4.65%.

Consider `Cc1ccc(C(=O)N2CCC3(CCCC3)CC2)c(=O)[nH]1`, for which the cytotoxicity at 10 µM worked out at 2.24%.

With `CC(NC(=O)CNS(C)(=O)=O)c1ccccc1Oc1ccccc1` (stereo unspecified), the cytotoxicity at 10 µM was 4.69%.

As for `CCOCC(=O)NCc1cc(Br)ccc1OC(F)F`, the cytotoxicity at 10 µM turned out to be 21.9%.

`CNC(=O)CN(C)C(=O)c1cc(Cl)c(Cl)n1C`: the cytotoxicity at 10 µM stood at 4.4%.

Take `COc1c(Cl)cc(C(=O)NCCNc2ncccn2)cc1Cl`: the cytotoxicity at 10 µM is -9.32%.

Consider `CCOc1ccc(NC2CCN(C(C)C)C2=O)cn1` (stereo unspecified), for which the cytotoxicity at 10 µM was -17%.

`CCOc1cccc(CCNC(=O)Cc2cccc(O)c2)n1`: the cytotoxicity at 10 µM was -5.26%.

On to `Cc1ccc(C(=O)NCC2CCCCO2)c(=O)[nH]1` (stereo unspecified), for which the cytotoxicity at 10 µM is -0.628%.

As to `Cc1nsc(N2CCN(C(=O)Nc3cccc(C#N)c3)CC2)n1`, the cytotoxicity at 10 µM was -18.7%.

For the compound `CN(c1ccc(CNc2c(Cl)cccc2C#N)cc1)S(C)(=O)=O`, the cytotoxicity at 10 µM was -66.9%.

Take `FC(F)(F)C1CCc2nnc(CNCc3ccsc3)n2C1` (stereo unspecified): the cytotoxicity at 10 µM came to 0.847%.

As to `O=C(NCC(F)(F)F)NC1CCCc2c1cnn2CCO` (stereo unspecified), the cytotoxicity at 10 µM was 4.44%.

On to `Cc1cc(C)c2c(OCC(=O)NC(C)C)nn(C)c2n1`, for which the cytotoxicity at 10 µM was -7.25%.

Regarding `Cn1cc(C2COC3(CCN(C(=O)c4cccn4C)CC3)C2)cn1` (stereo unspecified), the cytotoxicity at 10 µM was -75.4%.

As to `O=C(c1cscn1)N1CCC[C@]2(C[C@@H](OCC3CC3)CO2)C1`, the cytotoxicity at 10 µM is -69.9%.

Take `CC(C)NC(=O)c1cc2c(c3ccccc3n2C)n1C(=O)N(C)C`: the cytotoxicity at 10 µM was -79.4%.

On to `Cc1ccc(C(=O)N2CCO[C@H]3[C@H](OCC4CCOCC4)CC[C@@H]32)o1`, for which the cytotoxicity at 10 µM is 4.28%.

`COCC(=O)N1CCCC2(CCN(c3ccsc3)C2=O)C1` (stereo unspecified): the cytotoxicity at 10 µM amounted to 6.66%.

As to `c1ccc(CN2C[C@@H]3OCCN(CC4CCCO4)[C@@H]3C2)nc1` (stereo partly specified), the cytotoxicity at 10 µM is 0.616%.

In the case of `CN(CCc1ccccc1)C(=O)CN1C(=O)OC[C@@H]1c1ccccc1`, the cytotoxicity at 10 µM was -47%.

Turning to `CCCc1n[nH]c(=O)n1Cc1ccccc1F`, the cytotoxicity at 10 µM came out at 2.24%.

On to `Cc1ccccc1C1CCN(CCNC(=O)CS(C)(=O)=O)C1` (stereo unspecified), for which the cytotoxicity at 10 µM was -49.5%.

Consider `COc1cccc2c1OCC(C(=O)N(Cc1ccncc1)CC(C)C)C2` (stereo unspecified), for which the cytotoxicity at 10 µM was -13.9%.

Turning to `Cc1cc(CNC(=O)C(c2ccc(F)cc2)N(C)C)n[nH]1` (stereo unspecified), the cytotoxicity at 10 µM is -15%.

Take `Nc1ncc(C(=O)N2CCCC(N)CC2)c(-c2ccccc2)n1` (stereo unspecified): the cytotoxicity at 10 µM was -132%.

As for `CNS(=O)(=O)CCn1cc(-c2cc3c(cc2OC)CCC3)nn1`, the cytotoxicity at 10 µM is -2.12%.

Consider `O=C1CC(NS(=O)(=O)N2CCOCC2)CN1Cc1ccc(F)cc1` (stereo unspecified), for which the cytotoxicity at 10 µM was -11%.

As to `COCc1nc(C2CC2)nn1-c1ccccc1Cl`, the cytotoxicity at 10 µM was -0.808%.

As to `Cc1ccsc1-c1cc(C(=O)O)cc(S(=O)(=O)NCc2ccccn2)c1`, the cytotoxicity at 10 µM is -63.8%.

Regarding `CC[C@@H](c1ccccc1)n1c(C2CC2)n[nH]c1=O`, the cytotoxicity at 10 µM was -8.67%.

As to `CN(C)CC1(O)CCCN(C(=O)c2cnc(-c3ccccn3)nc2)C1` (stereo unspecified), the cytotoxicity at 10 µM was -5.53%.

Turning to `NC(=O)c1cncc(-n2ccc(-c3cnccn3)n2)c1`, the cytotoxicity at 10 µM was -11.9%.

For the compound `O=C(c1cc(Br)ccc1Cl)N1CCN(Cc2ccco2)CC1`, the cytotoxicity at 10 µM was -49.4%.

In the case of `CCC[C@@H]1CN(Cc2ccc(C(F)(F)F)nc2)C[C@H]1NS(C)(=O)=O`, the cytotoxicity at 10 µM stood at 10.5%.

Consider `Cc1nc(-c2ccccc2)n(CC(=O)NC2CCCCC2)n1`, for which the cytotoxicity at 10 µM is -1.16%.

As for `CCOc1ccc(CC(=O)N2CCCC(n3nc(C)nc3C)C2)cc1` (stereo unspecified), the cytotoxicity at 10 µM was -3.18%.

In the case of `Cc1cnn(CC2CN(Cc3ccc(C(N)=O)cc3)CCO2)c1` (stereo unspecified), the cytotoxicity at 10 µM was -2.28%.

Regarding `CC(C)Cc1cc(NC(=O)c2ccccn2)n(C)n1`, the cytotoxicity at 10 µM was -7.22%.

Take `Cc1cc(C(=O)N2CCCC2)ccc1NCC(=O)N1CCCCC1C` (stereo unspecified): the cytotoxicity at 10 µM amounted to 5.12%.

`Cc1nn(C)c(Cl)c1C1CCCN1Cc1nc(C2CC2)no1` (stereo unspecified): the cytotoxicity at 10 µM was -6.42%.

On to `CC(C)c1ncc2c(n1)CN(CC(=O)Nc1ccncc1)CC2`, for which the cytotoxicity at 10 µM is -3.23%.

As to `CSc1nccn1-c1cccc(C(=O)NCCN2CCS(=O)(=O)CC2)c1`, the cytotoxicity at 10 µM is -3.97%.

Regarding `CCn1cc(NC(=O)C2CCN(CC(=O)NCC(C)C)CC2)cn1`, the cytotoxicity at 10 µM was -7.52%.

As to `NC(=O)CC1CCCCN1C(=O)c1cccc(C(F)(F)F)c1` (stereo unspecified), the cytotoxicity at 10 µM was -1.03%.

`O=C(NCCNc1cnccn1)N1CCCC(N2CCCC2)C1` (stereo unspecified): the cytotoxicity at 10 µM is -3.12%.

As to `COCCN1CCN(CC(C)(O)c2cccc(C(F)(F)F)c2)CC1` (stereo unspecified), the cytotoxicity at 10 µM was -24.2%.

Turning to `CCc1ccc(OCC(O)CN2CCN(CC)CC2)cc1` (stereo unspecified), the cytotoxicity at 10 µM was -6.54%.

Regarding `CS(=O)(=O)NC1CCCN(C(=O)Nc2cccnc2)C1` (stereo unspecified), the cytotoxicity at 10 µM is -14.2%.

With `COc1ccc(CNCc2ccnc(N3CCCCC3)c2)cc1OC`, the cytotoxicity at 10 µM was 0.222%.

As for `CC(=O)c1cccc(OCC(=O)NS(=O)(=O)c2ccc(C)s2)c1`, the cytotoxicity at 10 µM is -8.29%.

As to `Cc1cccc(NC2CCN(C(=O)Nc3cc(C)on3)CC2)n1`, the cytotoxicity at 10 µM was -13.7%.

On to `Cc1cc(CN2CCN(c3nn4cc(C)nc4s3)CC2)on1`, for which the cytotoxicity at 10 µM amounted to 6.4%.

For `Cc1cnn(C2CCCN(C(=O)c3ccnc(-n4ccnc4)c3)C2)c1` (stereo unspecified), the cytotoxicity at 10 µM was -1.88%.

On to `O=C(NCc1cccnc1)C1CC(=O)N(CC2CC2)C1` (stereo unspecified), for which the cytotoxicity at 10 µM was -3.46%.

As for `O=C(NCCCn1cncn1)NCC(c1ccccc1)N1CCCC1` (stereo unspecified), the cytotoxicity at 10 µM is -3.99%.

As for `CC1CCN(C(=O)CN(Cc2ccco2)C2CC2)CC1`, the cytotoxicity at 10 µM is -4.74%.

As for `CN(Cc1ncc(-c2ccccc2)o1)CC1CCCN1c1cccnn1` (stereo unspecified), the cytotoxicity at 10 µM is 3.75%.

With `Cc1ccc(C2(CN3CCN(Cc4cn(C)nc4C)CC3)CC2)cc1`, the cytotoxicity at 10 µM was found to be 1.74%.

Consider `O=C(COc1ccccc1)N1C[C@@H](O)[C@H](N2CCCC2)C1`, for which the cytotoxicity at 10 µM was -6.54%.

For `CCN1CCCC12CCN(C(=O)c1ccsc1)CC2`, the cytotoxicity at 10 µM is -152%.

`CN(Cc1ccco1)Cc1cncc2c1CCN(c1ncccn1)C2`: the cytotoxicity at 10 µM was -6.42%.

As for `COCCN1CCN(Cc2ccncc2)c2ncccc2C1`, the cytotoxicity at 10 µM was -70.9%.

Regarding `Cn1cccc1C(=O)N1C[C@@H]2CCN(c3cccnc3)C[C@@H]2C1`, the cytotoxicity at 10 µM is -58.3%.

As to `O=C([C@H]1C[C@H]2OCC[C@H]2N(Cc2cccnc2)C1)N1CCCCO1`, the cytotoxicity at 10 µM is -69.8%.

With `CCOCCN1Cc2ncn(C)c2C(COCC2CCOCC2)C1` (stereo unspecified), the cytotoxicity at 10 µM was -70.6%.

Turning to `O=C1C[C@H]2[C@@H](CCN2C(=O)Cc2cccs2)N1Cc1ccncc1`, the cytotoxicity at 10 µM was 6.12%.

On to `CN(Cc1ccccc1)C1COC2(CCN(Cc3nccs3)CC2)C1` (stereo unspecified), for which the cytotoxicity at 10 µM is -19.5%.

Turning to `Cc1cccc(C(=O)N2CC(C(=O)NCC3CC3)C3(CCOCC3)C2)n1` (stereo unspecified), the cytotoxicity at 10 µM was found to be 2.11%.

For the compound `O=C(c1ccco1)N1C[C@H]2CCCN(Cc3cccs3)[C@H]2C1`, the cytotoxicity at 10 µM came out at 5.71%.

Take `CC(C)CN1CC[C@@H]2[C@H](CC1)N(C(=O)c1ccccc1)CCS2(=O)=O`: the cytotoxicity at 10 µM is -128%.
